Reference: ChEMBL document CHEMBL1122917, “Vinblastin-23-oyl amino acid derivatives: chemistry, physicochemical data, toxicity, and antitumor activities against P388 and L1210 leukemias” (J Med Chem, 1985)
Where “and” joins values, the source holds several entries; their conditions need not be identical. Equal entries are not always repeated.

Tests used:
[1] = Acute iv toxicity against NMRI strain of 100 mice after 7 doses of injection; format: organism-based; conditions: mouse, in vivo
Procedure, shortened: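 Acute toxicity in Swiss, CD1 or NMRI mice. Drugs given iv as sulfate salts. LD50 taken at day 14 from several dose levels, with 40–[…] mice per drug and strain.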

Mus musculus [2] = experiment: Percent increase in life span at dose 6 mg/kg/day in 10 mice implanted with P388 leukemia cell line; format: functional
Procedure, shortened: (§1)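 Female DBA2 mice inoculated iv on day 0 with 10^4 P388 cells; single iv treatment on day 1 with drug as sulfate salt in physiological saline. Survival followed; %ILS from all deaths and survivors as (T/C × 100) − 100, maximal MST 30 days; survivors counted on days 30 and 60. Most experiments confirmed three times.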

Mus musculus [3] = experiment: Percent increase in life span of DBA2 mice after inoculation with L1210 leukemia intravenously at a dose of 8 mg/kg per day; format: functional; conditions: route intravenous
Procedure, shortened: (§2)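 Female DBA2 mice inoculated iv on day 0 with 10^4 L1210 cells; drugs given iv as sulfate salts in physiological saline, mostly once on day 1. %ILS from all deaths and survivors as (T/C × 100) − 100; survivors scored on days 30 and 60.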

Mus musculus [4] = experiment: Percent increase in life span of DBA2 mice after inoculation with L1210 leukemia intravenously at a dose of 4 mg/kg per day; format: functional; conditions: route intravenous; procedure, shortened: as §2
Mus musculus [5] = experiment: Percent increase in life span of DBA2 mice after inoculation with L1210 leukemia intravenously at a dose of 5 mg/kg per day; format: functional; conditions: for ILS at 5 mg/kg/day: Mus musculus, L1210, iv; procedure, shortened: as §2
Mus musculus [6] = experiment: Percent increase in life span of DBA2 mice after inoculation with L1210 leukemia intravenously at a dose of 6 mg/kg per day; format: functional; conditions: route intravenous; procedure, shortened: as §2
Mus musculus [7] = experiment: Percent increase in life span of DBA2 mice after inoculation with L1210 leukemia intravenously at a dose of 7 mg/kg per day; format: functional; conditions: route intravenous; procedure, shortened: as §2
Mus musculus [8] = experiment: Number of survivors on 60th day at dose 6 mg/kg/day in 10 mice implanted with P388 leukemia cell line; 0/10; format: functional
Mus musculus [9] = experiment: Percent increase in life span at dose 7 mg/kg/day in 10 mice implanted with P388 leukemia cell line; format: functional; procedure, shortened: as §1
Mus musculus [10] = experiment: Percent increase in life span at dose 8 mg/kg/day in 10 mice implanted with P388 leukemia cell line; format: functional; procedure, shortened: as §1
Mus musculus [11] = experiment: Number of survivors of DBA2 mice on 30th day after inoculation with L1210 leukemia cell line intravenously at a dose of 4 mg/kg/day; 0/10; format: functional; conditions: route intravenous
Mus musculus [12] = experiment: Number of survivors of DBA2 mice on 30th day after inoculation with L1210 leukemia cell line intravenously at a dose of 5 mg/kg/day; 0/10; format: functional; conditions: route intravenous
Mus musculus [13] = experiment: Number of survivors of DBA2 mice on 30th day after inoculation with L1210 leukemia cell line intravenously at a dose of 7 mg/kg/day; 0/10; format: functional; conditions: route intravenous
Mus musculus [14] = experiment: Number of survivors of DBA2 mice on 30th day after inoculation with L1210 leukemia cell line intravenously at a dose of 8 mg/kg/day; 0/10; format: functional; conditions: route intravenous
Mus musculus [15] = experiment: Number of survivors of DBA2 mice on 30th day after inoculation with L1210 leukemia cell line intravenously at a dose of 9 mg/kg/day; 0/10; format: functional; conditions: route intravenous
Mus musculus [16] = experiment: Percent increase in life span at dose 9 mg/kg/day in 10 mice implanted with P388 leukemia cell line; format: functional; procedure, shortened: as §1
Mus musculus [17] = experiment: Percent increase in life span at dose 4 mg/kg/day in 10 mice implanted with P388 leukemia cell line; format: functional; conditions: for ILS at 4 mg/kg/day: Mus musculus, P388; procedure, shortened: as §1
Mus musculus [18] = experiment: Percent increase in life span at dose 5 mg/kg/day in 10 mice implanted with P388 leukemia cell line; format: functional; procedure, shortened: as §1
Mus musculus [19] = experiment: Number of survivors on 60th day at dose 8 mg/kg/day in 10 mice implanted with P388 leukemia cell line; 0/10; format: functional; procedure, shortened: as §1
Mus musculus [20] = experiment: Number of survivors on 60th day at dose 9 mg/kg/day in 10 mice implanted with P388 leukemia cell line; 0/10; format: functional; procedure, shortened: as §1
Mus musculus [21] = experiment: Number of survivors on 30th day at dose 4 mg/kg/day in 10 mice implanted with P388 leukemia cell line; 0/10; format: functional
Mus musculus [22] = experiment: Number of survivors on 60th day at dose 7 mg/kg/day in 10 mice implanted with P388 leukemia cell line; 0/10; format: functional; procedure, shortened: as §1
Mus musculus [23] = experiment: Number of survivors of DBA2 mice on 60th day after inoculation with L1210 leukemia cell line intravenously at a dose of 4 mg/kg/day; 0/10; format: functional; conditions: route intravenous
Mus musculus [24] = experiment: Number of survivors of DBA2 mice on 60th day after inoculation with L1210 leukemia cell line intravenously at a dose of 5 mg/kg/day; 0/10; format: functional; conditions: route intravenous
Mus musculus [25] = experiment: Number of survivors of DBA2 mice on 60th day after inoculation with L1210 leukemia cell line intravenously at a dose of 6 mg/kg/day; 0/10; format: functional; conditions: route intravenous
Mus musculus [26] = experiment: Number of survivors of DBA2 mice on 60th day after inoculation with L1210 leukemia cell line intravenously at a dose of 7 mg/kg/day; 0/10; format: functional; conditions: route intravenous
Mus musculus [27] = experiment: Number of survivors of DBA2 mice on 60th day after inoculation with L1210 leukemia cell line intravenously at a dose of 8 mg/kg/day; 0/10; format: functional; conditions: route intravenous
[28] = Acute iv toxicity against mice after a dose of injection; format: organism-based; conditions: mouse, in vivo
Mus musculus [29] = experiment: Number of survivors of DBA2 mice on 60th day after inoculation with L1210 leukemia cell line intraperitoneally at a dose of 2 mg/kg/day; 0/10; format: functional; conditions: route intraperitoneal
Mus musculus [30] = experiment: Number of survivors of DBA2 mice on 60th day after inoculation with L1210 leukemia cell line intraperitoneally at a dose of 3 mg/kg/day; 0/10; format: functional; conditions: route intraperitoneal
Mus musculus [31] = experiment: Number of survivors on 60th day at dose 3 mg/kg/day in 10 mice implanted with P388 leukemia cell line; 0/10; format: functional
Mus musculus [32] = experiment: Number of survivors of DBA2 mice on 30th day after inoculation with L1210 leukemia cell line intraperitoneally at a dose of 2 mg/kg/day; 0/10; format: functional; conditions: route intraperitoneal
Mus musculus [33] = experiment: Number of survivors of DBA2 mice on 30th day after inoculation with L1210 leukemia cell line intravenously at a dose of 3 mg/kg/day; 0/10; format: functional; conditions: route intravenous
[34] = Acute iv toxicity against rat after a dose of injection; format: organism-based; conditions: in vivo
Mus musculus [35] = experiment: Number of survivors of DBA2 mice on 60th day after inoculation with L1210 leukemia cell line intravenously at a dose of 3 mg/kg/day; 0/10; format: functional; conditions: route intravenous
Mus musculus [36] = experiment: Percent increase in life span of BDF1 mice after inoculation with P388 leukemia intraperitoneally at a dose of 2 mg/kg per day; conditions: P388, ip
Mus musculus [37] = experiment: Percent increase in life span of BDF1 mice after inoculation with P388 leukemia intraperitoneally at a dose of 3 mg/kg per day; conditions: P388, ip
Mus musculus [38] = experiment: Percent increase in life span of BDF1 mice after inoculation with P388 leukemia intraperitoneally at a dose of 6 mg/kg per day; conditions: P388, ip
Mus musculus [39] = experiment: Number of survivors on 60th day at dose 2 mg/kg/day in 10 mice implanted with P388 leukemia cell line; 0/10; format: functional

Compound	ILS at 6 mg/kg/day (Mus musculus [2])	ILS at 4 mg/kg/day (Mus musculus [4])	ILS at 5 mg/kg/day (Mus musculus [5])	ILS at 7 mg/kg/day (Mus musculus [7])	Survivors (Mus musculus [8])	ILS at 7 mg/kg/day (Mus musculus [9])	ILS at 8 mg/kg/day (Mus musculus [10])	Survivors (Mus musculus [11])	Survivors (Mus musculus [12])	Survivors (Mus musculus [13])	ILS at 5 mg/kg/day (Mus musculus [18])	Survivors (Mus musculus [21])	Survivors (Mus musculus [23])	Survivors (Mus musculus [24])	Survivors (Mus musculus [26])	LD50 [28]	Survivors (Mus musculus [32])	LD50 [34]	Survivors (Mus musculus [35])	ILS at 2 mg/kg/day (Mus musculus [36])	also measured
CCOC(=O)[C@H](Cc1c[nH]c2ccccc12)NC(=O)[C@@]1(O)[C@H](O)[C@]2(CC)C=CCN3CC[C@@]4(c5cc([C@@]6(C(=O)OC)C[C@H]7C[N@](CCc8c6[nH]c6ccccc86)C[C@](O)(CC)C7)c(OC)cc5N(C)[C@@]14C)[C@@H]32																					LD50 [1]: 269 mg/kg
CCOC(=O)[C@@H](NC(=O)[C@@]1(O)[C@H](O)[C@]2(CC)C=CCN3CC[C@@]4(c5cc([C@@]6(C(=O)OC)C[C@H]7C[N@](CCc8c6[nH]c6ccccc86)C[C@](O)(CC)C7)c(OC)cc5N(C)[C@@]14C)[C@@H]32)[C@@H](C)CC	73.5%	20%	36%	27%	0	56%	> 183%	0	0	0	60.4%	0	0	0	0						ILS at 8 mg/kg/day (Mus musculus [3]): 49%; ILS at 6 mg/kg/day (Mus musculus [6]): 41.3%; Survivors (Mus musculus [14]): 0; Survivors (Mus musculus [15]): 0; ILS at 9 mg/kg/day (Mus musculus [16]): 34%; ILS at 4 mg/kg/day (Mus musculus [17]): 60%; Survivors (Mus musculus [19]): 0; Survivors (Mus musculus [20]): 0; Survivors (Mus musculus [22]): 0; Survivors (Mus musculus [25]): 0; Survivors (Mus musculus [27]): 0
CC[C@]1(O)C[C@@H]2CN(CCc3c([nH]c4ccccc34)[C@@](C(=O)OC)(c3cc4c(cc3OC)N(C)[C@H]3[C@@](O)(C(=O)OC)[C@H](OC(C)=O)[C@]5(CC)C=CCN6CC[C@]43[C@@H]65)C2)C1 [VINBLASTINE]	48%	31.9%	37%	35%	0	59.3%	72.9%	0	0	0	47.1%	0	0	0	0	10 mg/kg	0	2.9 mg/kg	0	54%	ILS at 8 mg/kg/day (Mus musculus [3]): 57.6%; Survivors (Mus musculus [29]): 0; Survivors (Mus musculus [30]): 0; Survivors (Mus musculus [31]): 0; ILS at 6 mg/kg/day (Mus musculus [6]): 24.7%; Survivors (Mus musculus [14]): 0; Survivors (Mus musculus [15]): 0; ILS at 9 mg/kg/day (Mus musculus [16]): 49.5%; ILS (Mus musculus [17]): 42.3% and 112%; Survivors (Mus musculus [20]): 0; Survivors (Mus musculus [33]): 0; Survivors (Mus musculus [25]): 0; Survivors (Mus musculus [27]): 0; LD50 [1]: 27.4 mg/kg; ILS at 3 mg/kg/day (Mus musculus [37]): 63%; ILS at 6 mg/kg/day (Mus musculus [38]): -61%
CC[C@]1(O)C[C@H]2CN(CCc3c([nH]c4ccccc34)[C@@](C(=O)OC)(c3cc4c(cc3OC)N(C=O)[C@H]3[C@@](O)(C(=O)OC)[C@H](OC(C)=O)[C@]5(CC)C=CCN6CC[C@]43[C@@H]65)C2)C1 [VINCRISTINE]		24%	36%					0	0				0	0		1 mg/kg	0	1 mg/kg	0	53%	Survivors (Mus musculus [39]): 0; Survivors (Mus musculus [33]): 0
CC[C@]1(O)C[C@@H]2CN(CCc3c([nH]c4ccccc34)[C@@](C(=O)OC)(c3cc4c(cc3OC)N(C)[C@H]3[C@@](O)(C(N)=O)[C@H](O)[C@]5(CC)C=CCN6CC[C@]43[C@@H]65)C2)C1 [VINDESINE]	32%			-9.1%	0	24%	-46%		0	0	30.2%	0		0	0	6.3 mg/kg	0	2.6 mg/kg	0	89.5%	Survivors (Mus musculus [29]): 0; Survivors (Mus musculus [30]): 0; Survivors (Mus musculus [39]): 0; Survivors (Mus musculus [31]): 0; ILS (Mus musculus [5]; route intravenous): 11.5% and 25.7%; ILS at 4 mg/kg/day (Mus musculus [17]): 25.5%; Survivors (Mus musculus [19]): 0; Survivors (Mus musculus [22]): 0; ILS at 3 mg/kg/day (Mus musculus [37]): 89%; ILS at 6 mg/kg/day (Mus musculus [38]): -47%
